Experimental data taken from ChEMBL document CHEMBL1154599 (J Med Chem, 2009).
pIC50: −log10 of the molar value. Calls of active or inactive are those of the source. The rule behind the calls is not given here.

Experiments:
[1] = target: Cytochrome P450 2E1 (Homo sapiens, UniProt P05181); experiment: Inhibition of human recombinant CYP2E1; type: ADME
In short: (§1)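 Human recombinant CYP isoenzymes (supersomes) were incubated at 37 C with the test compound in incubation/NADPH-regenerating buffer plus a fluorogenic substrate. The substrate was 3-[2-(N,N-diethyl-N-methylammonium)ethyl]-7-methoxy-4-methylcoumarin for CYP2D6 and 7-methoxy-4-phenylcoumarin for CYP2E1. Fluorescent product was read at isoform-appropriate wavelengths, with a literature inhibitor as positive control. IC50 came from nonlinear regression of at least seven concentrations, each in duplicate.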

[2] = Aqueous solubility at pH 3.0 by turbidimetric method; type: physicochemical; conditions: aqueous solution
In short: (§2)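 DMSO stock of compound added in 2 μL portions, about 10 additions, to 50 mM Tris-HCl pH 7.4 or 50 mM acetate pH 3.0 at room temperature, final DMSO below 5%. Precipitation read as light-scattering absorbance rise at 600-820 nm. Solubility limit taken from a bilinear fit of absorbance against DMSO volume. Three independent assays, mean ± SEM.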

[3] = target: Cytochrome P450 2C19 (Homo sapiens, UniProt P33261); experiment: Inhibition of human recombinant CYP2C19; type: ADME
In short: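 Human recombinant CYP supersomes incubated at 37 °C with compound in NADPH-regenerating buffer, with fluorogenic substrates: 3-cyano-7-ethoxycoumarin for CYP2C19, […] for CYP3A4. Fluorescence read on a plate reader. Known isoform inhibitors run as positive controls in every assay.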

[4] = system: Mus musculus; experiment: Ex vivo inhibition of MAO-B in C57Bl mouse brain at 0.5 mg/kg, po after 2 hrs by radioenzymatic assay; type: functional; parameters: scale not given: the % may be the effect or the level left
In short: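 C57Bl mice (n = 6 per group) given 0.5 mg/kg orally and killed at 0.5, 1, 2, 4, 8 or 16 h. Brain homogenates in 0.1 M phosphate pH 7.40 assayed radioenzymatically for MAO-B with [14C]PEA. Mean ± SEM, ANOVA with Dunnett's test.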

[5] = target: T1, Cytochrome P450 1A2 (Homo sapiens, UniProt P05177); experiment: Inhibition of human recombinant CYP1A2; type: ADME
T1 sequence (P05177 whole entry): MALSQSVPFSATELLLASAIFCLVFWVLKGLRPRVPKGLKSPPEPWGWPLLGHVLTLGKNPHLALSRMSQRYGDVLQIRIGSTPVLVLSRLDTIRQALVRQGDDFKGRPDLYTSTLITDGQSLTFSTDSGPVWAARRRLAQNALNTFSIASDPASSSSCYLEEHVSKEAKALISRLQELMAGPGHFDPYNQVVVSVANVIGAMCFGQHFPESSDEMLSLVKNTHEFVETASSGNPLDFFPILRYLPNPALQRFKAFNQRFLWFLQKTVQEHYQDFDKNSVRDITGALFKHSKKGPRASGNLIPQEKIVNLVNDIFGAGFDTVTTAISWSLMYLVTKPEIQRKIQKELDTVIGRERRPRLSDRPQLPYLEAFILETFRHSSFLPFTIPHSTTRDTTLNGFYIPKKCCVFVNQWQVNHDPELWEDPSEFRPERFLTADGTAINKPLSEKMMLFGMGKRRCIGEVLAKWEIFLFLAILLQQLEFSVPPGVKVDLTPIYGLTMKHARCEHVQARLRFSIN
In short: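 Recombinant human CYP supersomes were incubated at 37 C in incubation/NADPH regenerating buffer with isoform-specific substrates that turn fluorescent on metabolism. The substrate was 3-cyano-7-ethoxycoumarin for CYP1A2 and 7-methoxy-4-trifluoromethylcoumarin for CYP2C9. Fluorescence was read at the appropriate excitation/emission wavelengths, with a literature inhibitor as positive control in each assay.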

[6] = species: Mus musculus; experiment: Ex vivo inhibition of MAO-B in C57Bl mouse brain after 1 hr by radioenzymatic assay; type: functional
[7] = target: Cytochrome P450 2D6 (Homo sapiens, UniProt P10635); experiment: Inhibition of human recombinant CYP2D6; type: ADME; in short: as §1
[8] = Aqueous solubility at pH 7.4 by turbidimetric method; type: physicochemical; conditions: aqueous solution; in short: as §2
[9] = system: SH-SY5Y; experiment: Cytotoxicity against human SH-SY5Y cells assessed as cellular damage up to 10 uM after 24 hrs by MTS assay; type: functional, cell-based
In short: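 Human neuroblastoma SH-SY5Y cells kept in DMEM with 10% heat-inactivated FBS. Seeded at 6.25 × 10^4/cm2 and grown 72 h to subconfluence. Switched to serum-free neurobasal medium 30 min before compound, then 24 h at 37 °C with 1, 3, 10, 30 or 100 μM compound. Viability read by colorimetric MTS assay.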

[10] = Octanol-water partition coefficient, log P by potentiometric titration; type: physicochemical
[11] = Permeability across PAMPA membrane assessed as amount of drug reaching acceptor compartment at 2.5 mM by HDM-PAMPA assay; type: ADME; conditions: 2500 µM
In short: (§3)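 Hexadecane artificial membrane (0.75 μL per well, applied as 5% v/v in hexane, hexane evaporated) on polycarbonate filters; donor and acceptor in 0.1 M phosphate buffer pH 6.8 with 5% DMSO (iso-pH); 5 h at room temperature, shaking at 75 rpm; quadruplicate. Donor and acceptor concentrations read by UV at λmax. Retention, CA(t)/CD(0) and Pe calculated by the stated equations, τLAG neglected; membrane integrity checked by electrical resistance.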

[12] = Permeability across PAMPA membrane assessed as retention at 2.5 mM by HDM-PAMPA assay; type: ADME; conditions: 2500 µM; in short: as §3

Chain of Cytochrome P450 2E1 (P05181 whole entry, canonical isoform): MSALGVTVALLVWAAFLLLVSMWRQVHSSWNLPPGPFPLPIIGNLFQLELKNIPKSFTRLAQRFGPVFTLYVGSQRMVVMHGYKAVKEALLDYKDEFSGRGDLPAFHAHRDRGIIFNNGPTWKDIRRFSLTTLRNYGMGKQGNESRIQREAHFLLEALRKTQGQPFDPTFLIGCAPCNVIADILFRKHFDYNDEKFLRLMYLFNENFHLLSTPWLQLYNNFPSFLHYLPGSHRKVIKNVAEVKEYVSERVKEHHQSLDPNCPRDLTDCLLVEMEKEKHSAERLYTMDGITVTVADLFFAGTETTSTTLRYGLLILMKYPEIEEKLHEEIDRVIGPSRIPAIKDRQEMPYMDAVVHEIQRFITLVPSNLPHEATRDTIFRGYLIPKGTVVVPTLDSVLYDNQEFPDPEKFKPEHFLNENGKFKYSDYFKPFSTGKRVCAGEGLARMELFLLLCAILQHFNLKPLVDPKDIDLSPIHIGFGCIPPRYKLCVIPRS
Chain of Cytochrome P450 2C19 (P33261 whole entry, canonical isoform): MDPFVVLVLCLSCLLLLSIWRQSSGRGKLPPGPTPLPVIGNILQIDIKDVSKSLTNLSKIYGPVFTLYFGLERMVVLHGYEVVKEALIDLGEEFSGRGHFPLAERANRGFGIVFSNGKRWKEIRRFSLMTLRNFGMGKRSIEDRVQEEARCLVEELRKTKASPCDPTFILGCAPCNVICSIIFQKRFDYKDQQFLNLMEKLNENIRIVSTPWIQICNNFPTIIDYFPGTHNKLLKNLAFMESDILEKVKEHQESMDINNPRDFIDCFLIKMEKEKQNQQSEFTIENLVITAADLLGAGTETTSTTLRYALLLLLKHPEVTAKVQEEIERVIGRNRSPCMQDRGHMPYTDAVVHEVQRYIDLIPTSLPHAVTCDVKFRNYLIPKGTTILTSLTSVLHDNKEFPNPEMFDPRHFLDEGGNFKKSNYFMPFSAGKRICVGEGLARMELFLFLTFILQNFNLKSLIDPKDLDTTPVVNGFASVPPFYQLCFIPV
Chain of Cytochrome P450 2D6 (P10635 whole entry): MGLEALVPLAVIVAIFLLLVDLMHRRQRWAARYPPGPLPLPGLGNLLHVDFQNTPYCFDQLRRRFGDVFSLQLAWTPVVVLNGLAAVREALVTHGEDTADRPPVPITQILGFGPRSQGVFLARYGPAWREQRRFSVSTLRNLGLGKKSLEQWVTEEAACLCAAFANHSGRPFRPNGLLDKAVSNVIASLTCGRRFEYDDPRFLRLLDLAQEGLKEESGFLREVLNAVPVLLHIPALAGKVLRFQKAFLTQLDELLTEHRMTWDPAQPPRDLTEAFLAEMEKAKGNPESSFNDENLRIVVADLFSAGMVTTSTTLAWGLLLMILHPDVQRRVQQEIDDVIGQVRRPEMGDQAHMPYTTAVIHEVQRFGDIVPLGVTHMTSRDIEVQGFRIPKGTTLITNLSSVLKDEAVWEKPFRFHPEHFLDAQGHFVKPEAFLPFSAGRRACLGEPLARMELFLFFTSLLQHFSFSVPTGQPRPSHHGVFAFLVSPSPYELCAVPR

With `CNCc1cc(=O)oc2cc(OCc3cccc(Cl)c3)ccc12.CS(=O)(=O)O` the pIC50 [1] was under 5.30, the solubility kinetic [2] was 2820 µg/mL and the pIC50 [3] was under 5.30. The Activity [4] was 90%, the pIC50 [5] was under 5.30 and the ED50 [6] was 0.24 mg/kg. For the same compound, the pIC50 [7] was under 5.30, the solubility kinetic [8] was 52 µg/mL and the Activity [9] was “inactive”. It also gave a logP [10] of 2.49, a permeability [11] of 33.8% and a permeability [12] of 10%.
